Screening results from PubChem.
PTEN del growth: growth suppression of PTEN-null HCT116, primary screen, cell-based, CellTiter-Glo; HCT116 PTEN-null viability, 60 h; active compounds read low; AID 827, 2007; actives 1.2% (n = 140,000); viability, % at 10 µM;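 active means viability at or below a set limit, 4 SD under the median of all tested compounds, cut at about 3.7% in these data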;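 further: PTEN knockout HCT116 line with beta catenin targeted HCT116 as companion control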
H69AR growth 86K: proliferation blockers of H69AR lung cancer cells, primary screen, cell-based, human, 86K library; actives 6% (n = 85,000); H69AR lung tumor viability, ATP luminescence, 72 h; active compounds read low; viability, % at 10 µM; AID 598, 2007;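 active means viability at or below 40%; inactive means viability above 40%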;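 further: multidrug resistant small cell line overexpressing MRP-1 efflux transporter; 100% = mean luminescence of untreated control wells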
HUVEC prolif 384: inhibitors of HUVEC proliferation, primary screen, cell-based, 384-well | CellTiter-Glo luminescence, 72 h; active compounds read low | viability, % at 10 µM (by protocol) | actives 1.1% (n = 86,000);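 active means viability at or below 30%; inactive means viability above 30%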;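 further: 100% = median luminescence of DMSO-only cell control wells on each plate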
Fibroblast inh: antiproliferative effect on LL 47 fibroblasts – human, LL 47 cells, CellTiter-Glo luminescence, primary screen. LL 47 human lung fibroblast viability, ATP luminescence; active compounds read low. viability, % at 10 µM. actives 1.1% (n = 85,000);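 active means viability at or below 50% in the single dose screen; inactive means viability above 50%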;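 further: compound exposure lasted 72 h before the ATP readout; 100% = median luminescence of untreated cell-only wells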
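Material: Human LL 47 lung fibroblast cells | Input: 1,150 cells/well | Buffer or medium: IMEM plus 15% FBS | Compound dosing: 0.1% DMSO in all compound wells | Times: Overnight cell rest, 72 h compound treatment at 37 °C | Signal: CellTiter-Glo luminescence measuring cellular ATP | Measure: % viability versus median cells-only luminescence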
HCT116 bCat-KO: primary screen for growth suppressors in beta-catenin knockout HCT116 cells (colon tumor, human) | HCT116 beta-catenin knockout viability, CellTiter-Glo, 60 h; active compounds read low | AID 818, 2007 | actives 1.5% (n = 140,000) | viability, % at 10 µM;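 active means viability at or under a set limit, the compound median less 4 SD, cut at about 6% in these data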;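 further: 0% = Hyamine 1622 control at 20 µM and 100% = untreated cell control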
Numbers without * were called inactive; · = no result shown. The sample as a whole holds a higher share of hits than the screen did.

SMILES | PTEN del growth | H69AR growth 86K | HUVEC prolif 384 | Fibroblast inh | HCT116 bCat-KO
O=C(CSc1ncc(-c2ccc(F)cc2)[nH]1)N1CCCCC1 | 94 | 29* | 102 | · | 91
CC1CCC(C(C)C)C(OC(=O)CSc2nc(N)cc(=O)[nH]2)C1 (configuration not stated) | 77 | 76 | 99 | 95 | 73
COC(=O)c1sc2nc(CN3CCN(c4ccc(OC)cc4)CC3)[nH]c(=O)c2c1C | 96 | · | · | · | 89
O=C(O)c1ccc2c3c(ncnc13)-c1ccccc1C2=O | 15 | 65 | 41 | 23* | 33
O=C(Nc1ccc(N2C(=O)C3C4C=CC(C4)C3C2=O)cc1)Nc1cccnc1 (configuration not stated) | 103 | 76 | 99 | 98 | 86
COC(=O)C(NC(C)=O)(Nc1nc2c(C)cc(C)cc2s1)C(F)(F)F (configuration not stated) | 32 | 26* | 71 | 88 | 38
Cc1ccccc1C(=O)Nc1cc(S(=O)(=O)N2CCCCC2)ccc1N1CCN(C)CC1 | 83 | · | · | · | 78
COC(=O)c1c(NC(=O)COC(=O)Cn2cnc3ccccc32)sc2c1CCCC2 | 92 | · | · | · | 95
CCOc1ccc2ccccc2c1C(=O)N1CCN(c2ccccc2)CC1 | 22 | 15* | 49 | 59 | 20
CCCOc1ccc(-c2nnn(CC(=O)Nc3cccc(C(=O)OC)c3)n2)cc1 | 79 | 38* | 105 | 76 | 77
O=C(C1COc2ccccc2O1)N1CCN(c2ccccc2)CC1 (configuration not stated) | 94 | 101 | 106 | 96 | 99
COc1nc(N/N=C/c2ccccc2F)nc(N2CCCCC2)n1 | 72 | · | · | · | 79
CCCOC(=O)c1c(-c2ccc(C)cc2C)csc1NC(=O)C1C2CCC(O2)C1C(=O)O (configuration not stated) | 89 | · | · | · | 84
O=C1NC(=Nc2cccc(Cl)c2)SC1Cc1cccc(Cl)c1Cl (configuration not stated) | 58 | · | · | · | 81
CCN(CC)c1ccc(C(=O)n2cnc3ccccc32)cc1 | 62 | 21* | 75 | 88 | 66
COc1ccc(OC)c(C2CC(c3c(-c4ccccc4)c4cc(Cl)ccc4[nH]c3=O)=NN2S(C)(=O)=O)c1 (configuration not stated) | 0.5* | · | · | · | 0.6*
OCCN1CCN(c2ncnc3c2sc2nc(N4CCOCC4)c4c(c23)CCC4)CC1 | 65 | 98 | 80 | 87 | 66
CC(C)CCNC(=O)C(c1ccco1)N(C(=O)Cn1nnc2ccccc21)c1ccc2c(c1)OCO2 (configuration not stated) | 3.3* | 88 | 95 | 100 | 3.1*
COc1ccc2c(c1OC)C(=O)N1c3ccccc3C(=O)N(c3ccccc3F)C21 (configuration not stated) | 54 | 3.7* | 65 | 98 | 50
CCCCN(CCCC)c1cc(C)nc(-c2ccccc2O)n1 | 63 | 69 | 130 | 91 | 71
COc1cc(NS(=O)(=O)c2ccc(OC)c(C)c2C)c(OC)cc1Cl | 10 | 22* | 58 | 96 | 11
O=C(c1ccco1)N1CCN(c2ncnc3scc(-c4ccccc4)c23)CC1 | 75 | 40* | 100 | 113 | 87
O=S(=O)(CCSc1nc2ccccc2s1)c1nc2ccccc2s1 | 3.3* | 1.5* | 14* | 35* | 3.9*
CCN(CC)c1ccc(C(=O)NC(=S)Nc2cc(S(=O)(=O)N3CCOCC3)ccc2-n2cncn2)cc1 | 66 | · | · | · | 94
COc1cccc(C(=O)NC(=S)Nc2nnn(C)n2)c1 | 95 | · | · | · | 98
SMILES | PTEN del growth | H69AR growth 86K | HUVEC prolif 384 | Fibroblast inh | HCT116 bCat-KO
Cc1ccc2[nH]c3c(N4CCCCCC4)ncnc3c2c1 | 9 | 41 | 32* | 78 | 5.1*
Cc1ccnc(N2CCC(C(=O)NNC(=O)COc3cccc4ccccc34)CC2)n1 | 97 | · | · | · | 107
CC1=C(C(=O)OCC(C)C)C2(O)C(=O)c3ccccc3C2(O)N1 (configuration not stated) | 95 | · | · | · | 92
Cn1c(-c2ccccc2)cc2c3no[n+]([O-])c3ccc21 | 4 | 19* | 14* | 26* | 9
Cc1ccc(COn2c(-c3ccc(Cl)cc3Cl)nc3ncccc32)cc1 | 61 | 39* | 83 | 92 | 67
COc1cccc(N(C(=O)c2cnccn2)C(C(=O)NC2CCCCC2)c2ccc(Cl)cc2)c1 (configuration not stated) | 94 | 93 | 91 | 93 | 92
Cc1ccc(NC(=O)c2ccc3c(c2)OCCO3)cc1 | 69 | 83 | 77 | 88 | 63
CCc1ccc(C2=CC(c3cc(Br)ccc3F)n3ncnc3N2)cc1 (configuration not stated) | 98 | 18* | 58 | 58 | 79
Cc1cccc(NC(NC(=O)Cc2ccccc2)C(Cl)(Cl)Cl)c1 (configuration not stated) | 74 | · | · | · | 68
CCOC(=O)N1CCC(NC(=O)c2cnn3c(C(F)(F)F)cc(-c4cccc(OC)c4)nc23)CC1 | · | 98 | 48 | 27* | ·
COc1cc(NC(=O)c2cccs2)c(C(=O)OCC(=O)NC(=O)NCc2ccccc2)cc1OC | 94 | 27* | 74 | 100 | 106
Cc1noc(C)c1CSc1nnc2n(-c3ccccc3)c(=O)c3ccccc3n12 | · | 81 | 104 | 87 | ·
COc1cc(C(=S)N2CCCC2)cc(OC)c1O | 96 | 92 | 95 | 97 | 108
Cc1cc(C)n(C(C[N+](=O)[O-])c2ccc(Cl)cc2)n1 (configuration not stated) | 36 | · | · | · | 39
CC(=O)CC(c1ccc([N+](=O)[O-])cc1)c1c(O)c2ccccc2oc1=O (configuration not stated) | 106 | · | · | · | 95
COc1cc(/C=C/c2ccc3cccc(OC)c3n2)c(OC(C)=O)c([N+](=O)[O-])c1 | 65 | 6.1* | 15* | 94 | 67
O=C(NCCC1=CCCCC1)c1ccc(=O)oc1 | 95 | 48 | 108 | 101 | 98
Cc1nc2c(sc3nc4c(cc32)COC(C)(C)C4)c(=O)n1CC(=O)NCc1ccco1 | 11 | 24* | 49 | 55 | 7
O=c1c2c(nc3c(-c4ccc(Cl)cc4)c[nH]n13)CCCC2 | 14 | 20* | 58 | 60 | 12
Cc1[nH]c2ccccc2c1C(=O)/C=C/c1ccccc1Cl | 65 | · | · | · | 60
CCOC(=O)N1CCN(C(=O)CSCC(=O)Nc2nc(-c3ccc(-c4ccccc4)cc3)cs2)CC1 | 8 | 0.7* | 55 | 82 | 8
